# Experimental data reported in ChEMBL document CHEMBL1123594, “Antiradiation compounds. 20. 1-Methylquinolinium(and pyridinium)-2-dithioacetic acid derivatives” (J Med Chem, 1987).
# Columns and labels:
# Mus musculus [1] = assay: Percent protective effect was determined in mice using 849 rads for 30 min after (ip) administration of 600 mg/kg; type: functional
# Mus musculus [2] = assay: Percent protective effect was determined in mice using 849 rads for 30 min after (po) administration of 600 mg/kg; type: functional
# [3] = Toxic dose was determined after (ip) administration of a dose of 4.69 mg/kg in mice at 1000-rad-gamma-radiation for 30 mins; type: toxicity, organism-based; set-up: dose 4.69 mg/kg; conditions: mouse, in vivo
# Summary of the method: (§1)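 Drug-toxicity deaths were counted within the radioprotection groups: 10 female C57 B16 mice, dosed by the route stated, then given whole-body 1000-rad γ-irradiation 30 min later. Deaths attributed to compound toxicity occurred before day 5 and were scored separately from the 30-day survival count.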
# Mus musculus [4] = assay: Percent survival was determined over a period of 30 days after intraperitoneal administration of a dose of 2.34 mg/kg in mice; type: functional; conditions: ip, 720 h
# Summary of the method: (§2)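 Female C57 B16 mice (18-20 g), groups of 10, dosed ip in water or 10-20% aqueous ethanol (sometimes with Klucel or a Tween). Whole-body 1000-rad γ-irradiation 30 min after dosing. Survival was followed over 30 days, and animals alive beyond 30 days were counted as protected. Testing was done at Walter Reed Army Institute of Research.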
# Mus musculus [5] = assay: Percent survival was determined over a period of 30 days after intraperitoneal administration of a dose of 4.69 mg/kg in mice; type: functional; conditions: ip, 720 h; summary of the method: as §2
# Mus musculus [6] = assay: Percent survival was determined over a period of 30 days after intraperitoneal administration of a dose of 1.17 mg/kg in mice; type: functional; conditions: ip, 720 h; summary of the method: as §2
# [7] = Toxic dose was determined after (ip) administration of a dose of 37.5 mg/kg in mice at 1000-rad-gamma-radiation for 30 mins; type: toxicity, organism-based; set-up: dose 37.5 mg/kg; conditions: mouse, in vivo; summary of the method: as §1
# Mus musculus [8] = assay: Percent survival was determined over a period of 30 days after intraperitoneal administration of a dose of 37.5 mg/kg in mice; type: functional; conditions: ip, 720 h; summary of the method: as §2
# Mus musculus [9] = assay: Percent survival was determined over a period of 30 days after intraperitoneal administration of a dose of 9.4 mg/kg in mice; type: functional; conditions: ip, 720 h; summary of the method: as §2
# Mus musculus [10] = assay: Percent survival was determined over a period of 30 days after intraperitoneal administration of a dose of 18.8 mg/kg in mice; type: functional; conditions: ip, 720 h; summary of the method: as §2
# Mus musculus [11] = species: Mus musculus; assay: Percent protective effect was determined in mice using 825 rads for 30 min; type: functional
# Mus musculus [12] = assay: Percent survival was determined over a period of 30 days after intraperitoneal administration of a dose of 1.2 mg/kg in mice; type: functional; conditions: ip, 720 h; summary of the method: as §2
# Mus musculus [13] = assay: Percent survival was determined over a period of 30 days after intraperitoneal administration of a dose of 2.3 mg/kg in mice; type: functional; conditions: ip, 720 h; summary of the method: as §2
# [14] = Toxic dose was determined after (ip) administration of a dose of 2.3 mg/kg in mice at 1000-rad-gamma-radiation for 30 mins; type: toxicity, organism-based; set-up: dose 2.3 mg/kg; conditions: mouse, in vivo; summary of the method: as §1
# Mus musculus [15] = assay: Percent survival was determined over a period of 30 days after intraperitoneal administration of a dose of 0.6 mg/kg in mice; type: functional; conditions: ip, 720 h; summary of the method: as §2
# Mus musculus [16] = assay: Percent survival was determined over a period of 30 days after intraperitoneal administration of a dose of 4.7 mg/kg in mice; type: functional; conditions: ip, 720 h; summary of the method: as §2
# [17] = Toxic dose was determined after (ip) administration of a dose of 9.4 mg/kg in mice at 1000-rad-gamma-radiation for 30 mins; type: toxicity, organism-based; set-up: dose 9.4 mg/kg; conditions: mouse, in vivo; summary of the method: as §1
# [18] = Toxic dose was determined after (ip) administration of a dose of 4.7 mg/kg in mice at 1000-rad-gamma-radiation for 30 mins; type: toxicity, organism-based; set-up: dose 4.7 mg/kg; conditions: mouse, in vivo; summary of the method: as §1
# [19] = Toxic dose was determined after (ip) administration of a dose of 18.8 mg/kg in mice at 1000-rad-gamma-radiation for 30 mins; type: toxicity, organism-based; set-up: dose 18.8 mg/kg; conditions: mouse, in vivo; summary of the method: as §1
# Mus musculus [20] = assay: Percent protective effect was determined in mice using 825 rads for 30 min after administration of 120 mg/kg; type: functional
# [21] = Toxic dose was determined after (po) administration of a dose of 300 mg/kg in mice at 1000-rad-gamma-radiation for 30 mins; type: toxicity, organism-based; set-up: dose 300 mg/kg; conditions: mouse, in vivo; summary of the method: as §1
# Mus musculus [22] = assay: Percent survival was determined over a period of 30 days after oral administration of a dose of 150 mg/kg in mice; type: functional; conditions: 720 h
# Summary of the method: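 Female C57 B16 mice (18-20 g), groups of 10, dosed orally. Whole-body 1000-rad γ-irradiation 30 min after dosing. Percent survival was scored over 30 days, with mice surviving beyond 30 days counted as protected.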
# [23] = Toxic dose was determined after (ip) administration of a dose of 150 mg/kg in mice at 1000-rad-gamma-radiation for 30 mins; type: toxicity, organism-based; set-up: dose 150 mg/kg; conditions: mouse, in vivo; summary of the method: as §1
# Mus musculus [24] = assay: Percent survival was determined over a period of 30 days after intraperitoneal administration of a dose of 75 mg/kg in mice; type: functional; conditions: 75 mg/kg; summary of the method: as §2
# Mus musculus [25] = assay: Percent survival was determined over a period of 30 days after intraperitoneal administration of a dose of 150 mg/kg in mice; type: functional; conditions: ip, 720 h; summary of the method: as §2
# Mus musculus [26] = assay: Percent protective effect was determined in mice using 600 rads for 30 min after administration of 100 mg/kg; type: functional
# Mus musculus [27] = assay: Percent survival was determined over a period of 30 days after intraperitoneal administration of a dose of 2.4 mg/kg in mice; type: functional; conditions: ip, 720 h; summary of the method: as §2
compound,measurement,setting,value
N#CC(C(=O)N1CCCC1)=C([S-])[S-].[K+].[K+],Protective effect,Mus musculus [1],80%
same,Protective effect,Mus musculus [2],30%
CS/C(=C\c1ccc2ccccc2[n+]1C)N1CCCCC1.[I-],LD50 at 0.5 h,[3],5 mg/kg
same,survival at 2.34 mg/kg,Mus musculus [4],70%
same,survival at 4.69 mg/kg,Mus musculus [5],10%
same,survival at 1.17 mg/kg,Mus musculus [6],30%
COCCN/C(=C/c1ccc2ccccc2[n+]1C)SC.[I-],LD50 at 0.5 h,[7],50 mg/kg
same,survival at 37.5 mg/kg,Mus musculus [8],0%
same,survival at 9.4 mg/kg,Mus musculus [9],0%
same,survival at 18.8 mg/kg,Mus musculus [10],0%
NC(=O)c1ccc[n+](CC(=S)[S-])c1,Protective effect,Mus musculus [11],>45%
CCCCSC(=Cc1cccc[n+]1C)SCCCC.[I-],survival at 1.2 mg/kg,Mus musculus [12],10%
same,survival at 2.3 mg/kg,Mus musculus [13],30%
same,LD50 at 0.5 h,[14],3 mg/kg
same,survival at 0.6 mg/kg,Mus musculus [15],0%
CS/C(=C\c1ccc2ccccc2[n+]1C)NCCCO.[I-],LD50 at 0.5 h,[7],50 mg/kg
same,survival at 37.5 mg/kg,Mus musculus [8],0%
same,survival at 9.4 mg/kg,Mus musculus [9],0%
same,survival at 18.8 mg/kg,Mus musculus [10],0%
CS/C(=C\c1ccc2ccccc2[n+]1C)N1CCN(CCCO)CC1.[I-],survival at 4.7 mg/kg,Mus musculus [16],0%
same,survival at 2.3 mg/kg,Mus musculus [13],0%
same,LD50 at 0.5 h,[17],> 10 mg/kg
same,survival at 9.4 mg/kg,Mus musculus [9],30%
CCCCCCSC(=Cc1cccc[n+]1C)SCCCCCC.[I-],survival at 1.2 mg/kg,Mus musculus [12],0%
same,survival at 4.7 mg/kg,Mus musculus [16],0%
same,survival at 2.3 mg/kg,Mus musculus [13],0%
same,LD50 at 0.5 h,[18],5 mg/kg
COC(CN/C(=C/c1ccc2ccccc2[n+]1C)SC)OC.[I-],LD50 at 0.5 h,[19],30 mg/kg
same,survival at 4.7 mg/kg,Mus musculus [16],0%
same,survival at 9.4 mg/kg,Mus musculus [9],0%
same,survival at 18.8 mg/kg,Mus musculus [10],30%
N#CC(C(=O)c1ccccc1)=C([S-])[S-].[K+].[K+],Protective effect,Mus musculus [20],17%
CSC(=Cc1ccc2ccccc2[n+]1C)SC.[I-],LD50 at 0.5 h,[21],> 300 mg/kg
same,survival at 150 mg/kg,Mus musculus [22],10%
same,LD50 at 0.5 h,[23],300 mg/kg
same,Survival,Mus musculus [24],0%
same,survival at 37.5 mg/kg,Mus musculus [8],0%
same,survival at 150 mg/kg,Mus musculus [25],60%
CCOC(=O)C(C#N)=C([S-])[S-].[K+].[K+],Protective effect,Mus musculus [26],50%
CSC(=Cc1c2ccccc2cc[n+]1C)SC.[I-],survival at 4.7 mg/kg,Mus musculus [16],0%
same,survival at 2.3 mg/kg,Mus musculus [13],0%
same,LD50 at 0.5 h,[17],15 mg/kg
same,survival at 9.4 mg/kg,Mus musculus [9],20%
CS/C(=C\c1cccc[n+]1C)N1CCCCC1.[I-],survival at 4.7 mg/kg,Mus musculus [16],20%
same,LD50 at 0.5 h,[17],25 mg/kg
same,survival at 2.4 mg/kg,Mus musculus [27],30%
same,survival at 9.4 mg/kg,Mus musculus [9],80%
CCSC(=Cc1cccc[n+]1C)SCC.[I-],survival at 4.7 mg/kg,Mus musculus [16],0%
same,LD50 at 0.5 h,[17],20 mg/kg
same,survival at 9.4 mg/kg,Mus musculus [9],20%
